In ChEMBL document CHEMBL1817552, “Isolation, identification, and biological evaluation of HIF-1-modulating compounds from Brazilian green propolis” (Bioorg Med Chem, 2011):
Each block holds one compound with its values, some of them ahead of it. Active and inactive are the calls of the source. The rule behind the calls is not given here.

What was measured:
HCT-116 [1] = assay: Cytotoxicity against human HCT116 cells assessed as cell viability under normoxic condition at 100 uM after 24 hrs by MTT assay; type: functional
How it was run: (§1)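 HCT116 cells seeded at 6.0 × 10^3 cells/well in McCoy's 5A with 10% FBS and antibiotics, grown 24 h, then exposed to compound for 24 h under normoxia (20% O2) or hypoxia (1% O2, 94% N2, 5% CO2, 37 °C). MTT 0.5 mg/mL added for 4 h at 37 °C, cells lysed in DMSO, absorbance read at 570 nm. Final DMSO 1.0% (v/v).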

HEK293 [2] = assay: Modulation of HIF1 expressed in HEK293 cells assessed as luciferase activity under hypoxic condition at 50 uM after 24 hrs by luminometer analysis relative to hypoxic control; type: cell-based
How it was run: (§2)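 HEK293 stable clone carrying a luciferase reporter driven by a 68-bp ENO1 hypoxia response element upstream of the SV40 promoter, seeded at 8 × 10^4 cells/well. After 24 h, compound added; 1 h later cells moved to 1% O2 hypoxia for 24 h. Luciferase read by luminometer, expressed as ratio to hypoxic control. Final DMSO 0.5%; triplicate wells.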

[3] = Solubility of the compound in dimethylsulfoxide; type: physicochemical
[4] = Antiangiogenic activity in 3-day-old embryonated chicken eggs at 300 ng/CAM measured on 7th embryonic day by CAM assay; type: functional, Gallus gallus, Egg
HCT-116 [5] = assay: Cytotoxicity against human HCT116 cells assessed as cell viability under normoxic condition at 200 uM after 24 hrs by MTT assay; type: functional; how it was run: as §1
[6] = Modulation of HIF1 expressed in HEK293 cells assessed as luciferase activity under hypoxic condition after 24 hrs by luminometer analysis; type: cell-based; settings: HEK293, 24 h
HCT-116 [7] = assay: Cytotoxicity against human HCT116 cells assessed as cell viability under hypoxic condition at 200 uM after 7 days by clonogenic assay; type: functional
How it was run: (§3)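 HCT116 cells plated at 3.0 × 10^2 cells per dish and treated 24 h under normoxia (20% O2) or hypoxia (1% O2). On day 7 colonies were washed with PBS, fixed in methanol 30 min at room temperature, stained with Giemsa over 3 h, then counted.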

[8] = molecular target: T1, Hypoxia inducible factors; HIF-1-alpha, HIF-2-alpha (Homo sapiens) (UniProt Q16665+Q99814); assay: Inhibition of HIF1-dependent GLUT1 mRNA expression in human HCT116 cells under hypoxic condition at 50 uM after 24 hrs by RT-PCR analysis; type: cell-based; settings: HCT-116
How it was run: (§4)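 HCT116 cells seeded at 1 × 10^6 per dish in McCoy's 5A/10% FBS, grown 24 h, then treated 24 h under hypoxia (1% O2) or normoxia. Total RNA extracted directly after treatment. Real-time RT-PCR run as 95 °C 30 s, then 40 cycles of 95 °C 5 s and 60 °C 30 s. Normalized to 18S rRNA, relative expression by 2^-ΔΔCT; mean ± SD.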

HCT-116 [9] = assay: Cytotoxicity against human HCT116 cells assessed as cell viability under normoxic condition at 200 uM after 7 days by clonogenic assay; type: functional; how it was run: as §3
HCT-116 [10] = assay: Inhibition of HIF1alpha expression in human HCT116 cells under hypoxic condition after 4 hrs by immunoblotting; type: functional, cell-based
How it was run: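 HCT116 cells at 4 × 10^6 per dish, grown 24 h, then exposed 4 h under hypoxia (1% O2) or normoxia (20% O2). Lysed on ice in Tris/SDS/deoxycholate buffer with protease and phosphatase inhibitors; 120 µg protein per lane on 7% SDS-PAGE. Probed with mouse anti-human HIF-1α (1:500) and β-actin control; HRP secondary, chemiluminescence quantitation.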

HCT-116 [11] = assay: Cytotoxicity against human HCT116 cells assessed as cell viability under hypoxic condition at 200 uM after 24 hrs by MTT assay; type: functional; how it was run: as §1
[12] = molecular target: T1, Hypoxia inducible factors; HIF-1-alpha, HIF-2-alpha (Homo sapiens); assay: Inhibition of HIF1-dependent VEGFA mRNA expression in human HCT116 cells under hypoxic condition at 50 uM after 24 hrs by RT-PCR analysis; type: cell-based; settings: HCT-116; how it was run: as §4
[13] = molecular target: T1, Hypoxia inducible factors; HIF-1-alpha, HIF-2-alpha (Homo sapiens); assay: Inhibition of HIF1-dependent HK2 mRNA expression in human HCT116 cells under hypoxic condition at 50 uM after 24 hrs by RT-PCR analysis; type: cell-based; settings: HCT-116; how it was run: as §4
HCT-116 [14] = assay: Cytotoxicity against human HCT116 cells assessed as cell viability under normoxic condition at 50 uM after 7 days by clonogenic assay; type: functional
HCT-116 [15] = assay: Cytotoxicity against human HCT116 cells assessed as cell viability under normoxic condition at 50 uM after 24 hrs by MTT assay; type: functional
HCT-116 [16] = assay: Cytotoxicity against human HCT116 cells assessed as cell viability under hypoxic condition at 50 uM after 24 hrs by MTT assay; type: functional; how it was run: as §1
HCT-116 [17] = assay: Cytotoxicity against human HCT116 cells assessed as cell viability under hypoxic condition at 50 uM after 7 days by clonogenic assay; type: functional
HCT-116 [18] = assay: Cytotoxicity against human HCT116 cells assessed as cell viability under normoxic condition after 24 hrs by MTT assay; type: functional, cell-based; settings: HCT-116, 24 h; how it was run: as §1
HEK293 [19] = assay: Modulation of HIF1 expressed in HEK293 cells assessed as luciferase activity under hypoxic condition at 30 uM after 24 hrs by luminometer analysis relative to hypoxic control; type: cell-based; how it was run: as §2

SMILES: CC(C)(C)c1cc(/C=C/C(=O)O)cc(C(C)(C)C)c1O
Activity (HCT-116 [1]): 108.4%
Ratio (HEK293 [2]): 0.77

solubility [3]: Insoluble
SMILES: C=C(C)[C@@H]1CC[C@]2(C)CC[C@]3(C)[C@H](CC[C@@H]4[C@@]5(C)CC[C@H](OC(=O)C[C@H](O)CCCCCCCCCCCCC)C(C)(C)[C@@H]5CC[C@]43C)[C@@H]12

SMILES: COc1ccc(/C=C/C(=O)O)cc1CC=C(C)C
Activity (HCT-116 [1]): 95.7%
Ratio (HEK293 [2]): 0.82

SMILES: C=CCc1cc(/C=C/C(=O)O)ccc1O
Activity (HCT-116 [1]): 98.4%
Ratio (HEK293 [2]): 0.9

SMILES: O=C(O)/C=C/c1ccc(OC(=O)CCc2ccccc2)cc1
Ratio (HEK293 [2]): 1.08

SMILES: CC(C)=CCc1cc(/C=C/C(=O)O)cc(CC=C(C)C)c1O [ARTEPILLIN]
inhibition (INH) [4]: 80.9%
Activity (HCT-116 [5]): 53.3%
Ratio (HEK293 [2]): 1.09

IC50 [6]: 77.4 µM
inhibition [8]: Active
inhibition [12]: Active
inhibition [13]: Active
SMILES: CC(C)=CCc1cc(/C=C/C(=O)O)ccc1OC(=O)CCc1ccccc1 [BACCHARIN]
Activity (HCT-116 [7]): 74%
inhibition (INH) [4]: 83.2%
Activity (HCT-116 [9]): 74.8%
inhibition (HCT-116 [10]): Dose-dependent effect
Activity (HCT-116 [5]): 58.2%
Activity (HCT-116 [11]): 69.4%
Ratio (HEK293 [2]): 0.52

SMILES: COc1ccc(-c2oc3cc(O)c(OC)c(O)c3c(=O)c2O)cc1 [BETULETOL]
Activity (HCT-116 [14]): 96.8%
inhibition (INH) [4]: 46.7%
Activity (HCT-116 [15]): 69%
Activity (HCT-116 [16]): 86.8%
Activity (HCT-116 [17]): 90.3%

SMILES: O=C(O)/C=C/c1ccc(O)cc1 [COUMARIC ACID]
Activity (HCT-116 [1]): 99.3%
Ratio (HEK293 [2]): 0.93

IC50 [6]: 25.6 µM
inhibition [8]: Active
inhibition [12]: Active
inhibition [13]: Active
SMILES: CC(C)=CCc1cc(/C=C/C(=O)O)ccc1O [DRUPANIN]
Activity (HCT-116 [7]): 101.2%
inhibition (INH) [4]: 84.3%
Activity (HCT-116 [9]): 105.8%
inhibition (HCT-116 [10]): Dose-dependent effect
Activity (HCT-116 [5]): 127.1%
Activity (HCT-116 [11]): 146%
Ratio (HEK293 [2]): 0.36

SMILES: COc1ccc(-c2oc3cc(O)cc(O)c3c(=O)c2O)cc1 [KAEMPFERIDE]
Activity (HCT-116 [14]): 79.9%
inhibition (INH) [4]: 39.5%
Activity (HCT-116 [15]): 102.5%
Activity (HCT-116 [16]): 173.3%
Activity (HCT-116 [17]): 87.6%

SMILES: COC(=O)/C=C/c1ccc(OC)c(CC=C(C)C)c1 [PALICATIN B METHYL ETHER]
IC50 (HCT-116 [18]): 37.6 µM
Ratio (HEK293 [19]): 1.17

SMILES: COC(=O)/C=C/c1ccc(O)c(CC=C(C)C)c1 [PLICATIN B]
IC50 (HCT-116 [18]): 10.6 µM
